Values belong to the molecule of their own block, whether it stands above or below them.
Key:
[1] = AUC (0-infinity) in Ugandan children patient with uncomplicated malaria at 10 mg/kg, perorally qd on first 2 days and then 5 mg/kg, perorally on third day co-administered with artesunate at 4 mg/kg, perorally bid for 3 days; type: ADME, organism-based; set-up: dose 10 mg/kg, time infinity, route oral; settings: human, plasma, po
Procedure, shortened: (§1)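 Oral AQ-AS was given for 3 days with food and fat to Ugandan children aged 5–13 y (n = 21). Venous blood was drawn pre-last dose and at 2, 4, 8, 24 and 120 h after it. For AQ-DEAQ, plasma was cold-centrifuged at 3,000 × g for 15 min and stored at −80°C. AUC0-∞ used trapezoids plus Clast/λz, with λz usually from the last three points.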

Homo sapiens [2] = experiment: AUC (0-120 hrs) in Ugandan children patient with uncomplicated malaria assessed as desethylamodiaquine level at 10 mg/kg, perorally qd on first 2 days and then 5 mg/kg, perorally on third day co-administered with artesunate at 4 mg/kg, perorally bid for 3 days; type: ADME, organism-based, Plasma; set-up: dose 10 mg/kg, time < 120 hr, route oral; settings: in vivo, po
Homo sapiens [3] = experiment: AUC (0-infinity) in Ugandan children patient with uncomplicated malaria assessed as desethylamodiaquine level at 10 mg/kg, perorally qd on first 2 days and then 5 mg/kg, perorally on third day co-administered with artesunate at 4 mg/kg, perorally bid for 3 days; type: ADME, organism-based, Plasma; set-up: dose 10 mg/kg, time infinity, route oral; settings: in vivo, po; procedure, shortened: as §1
Homo sapiens [4] = experiment: Half life in Ugandan children patient with uncomplicated malaria assessed as desethylamodiaquine level at 10 mg/kg, perorally qd on first 2 days and then 5 mg/kg, perorally on third day co-administered with artesunate at 4 mg/kg, perorallybid for 3 days; type: ADME, organism-based; settings: in vivo, po; procedure, shortened: as §1
Homo sapiens [5] = experiment: Cmax in Ugandan children patient with uncomplicated malaria assessed as desethylamodiaquine level at 10 mg/kg, perorally qd on first 2 days and then 5 mg/kg, perorally on third day co-administered with artesunate at 4 mg/kg, perorally bid for 3 days; type: ADME, organism-based; set-up: dose 10 mg/kg, route oral; settings: in vivo, po; procedure, shortened: as §1
[6] = AUC (0-infinity) in healthy human adult at 600 mg administered as single dose; type: ADME, organism-based; set-up: dose 600 mg, time infinity; settings: plasma
[7] = Half life in Ugandan children patient with uncomplicated malaria at 10 mg/kg, perorally qd on first 2 days and then 5 mg/kg, perorally on third day co-administered with artesunate at 4 mg/kg, perorally bid for 3 days; type: ADME, organism-based; settings: human, in vivo, po; procedure, shortened: as §1
[8] = AUC (0-8 hrs) in Ugandan children patient with uncomplicated malaria at 10 mg/kg, perorally qd on first 2 days and then 5 mg/kg, perorally on third day co-administered with artesunate at 4 mg/kg, perorally bid for 3 days; type: ADME, organism-based; set-up: dose 10 mg/kg, time < 8 hr, route oral; settings: human, plasma, po
Homo sapiens [9] = experiment: AUC (0-infinity) in healthy human adult assessed as desethylamodiaquine level at 600 mg administered as single dose; type: ADME, organism-based, Plasma; set-up: dose 600 mg, time infinity; settings: in vivo
[10] = Cmax in Ugandan children patient with uncomplicated malaria at 10 mg/kg, perorally qd on first 2 days and then 5 mg/kg, perorally on third day co-administered with artesunate at 4 mg/kg, perorally bid for 3 days; type: ADME, organism-based; set-up: dose 10 mg/kg, route oral; settings: human, in vivo, po; procedure, shortened: as §1
Homo sapiens [11] = experiment: Plasma concentration in Gabonian malarial children aged 6 months to 10 years assessed as desethylamodiaquine level at 30 mg/kg measured on third day post dose; settings: in vivo
Homo sapiens [12] = experiment: Plasma concentration in Nigerian human adult malaria patient assessed as desethylamodiaquine level at 25 mg/kg measured on seventh day post dose; settings: in vivo
[13] = AUC (0-infinity) in Ugandan children patient with uncomplicated malaria administered twice daily for 3 days as 20/120 mg tablets containing artemether-lumefantrine combination; type: ADME, organism-based; set-up: dose 120 mg, time infinity; settings: human, plasma, po
Procedure, shortened: (§2)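 Children (5–13 y, n = 20) took AL twice daily for 3 days by weight band (20–24 kg, 2 tablets; 25–34 kg, 3; >34 kg, 4), each dose with 250 ml milk (3.3 g fat). Plasma was sampled 0–120 h after the morning last dose. AR and DHA were measured by LC-MS/MS; LR by HPLC-UV (LLOQ 25 ng/ml). Values below LLOQ were treated as missing.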

[14] = Cmax in Ugandan children patient with uncomplicated malaria administered twice daily for 3 days as 20/120 mg tablets containing artemether-lumefantrine combination; type: ADME, organism-based; set-up: dose 120 mg; settings: human, in vivo, oral; procedure, shortened: as §2
Homo sapiens [15] = experiment: Half life in Ugandan children patient with uncomplicated malaria assessed as dihydroartemisin administered twice daily for 3 days as 20/120 mg tablets containing artemether-lumefantrine combination; type: ADME, organism-based; settings: in vivo, po, 72 h; procedure, shortened: as §2
[16] = Half life in Ugandan children patient with uncomplicated malaria administered twice daily for 3 days as 20/120 mg tablets containing artemether-lumefantrine combination; type: ADME, organism-based; settings: human, in vivo, po; procedure, shortened: as §2
Homo sapiens [17] = experiment: Cmax in Ugandan children patient with uncomplicated malaria assessed as dihydroartemisin administered twice daily for 3 days as 20/120 mg tablets containing artemether-lumefantrine combination; type: ADME, organism-based; set-up: dose 120 mg; settings: in vivo, po, 72 h; procedure, shortened: as §2
Homo sapiens [18] = experiment: AUC (0-infinity) in Ugandan children patient with uncomplicated malaria assessed as dihydroartemisin administered twice daily for 3 days as 20/120 mg tablets containing artemether-lumefantrine combination; type: ADME, organism-based, Plasma; set-up: dose 120 mg, time infinity; settings: in vivo, po, 72 h; procedure, shortened: as §2
Homo sapiens [19] = experiment: AUC (0-infinity) in Ugandan children patient with uncomplicated malaria assessed as dihydroartemisinin level at 4 mg/kg, perorally […] co-administered with amodiaquine at 10 mg/kg, perorally qd on first 2 days and then 5 mg/kg, perorally on third day; type: ADME, organism-based, Plasma; set-up: dose 4 mg/kg, time infinity, route oral; settings: in vivo, po
Procedure, shortened: (§3)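 Ugandan children aged 5–13 y with uncomplicated malaria (n = 21) were dosed once daily for 3 days, with food and fat. Venous plasma was sampled before the last dose and 2, 4, 8, 24 and 120 h after it, cold-centrifuged and stored at −80°C. AS and DHA were measured by solid-phase extraction LC-MS/MS (positive ion mode). AUC0-∞ used the linear up-log down trapezoidal rule; Cmax was observed.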

[20] = Cmax in Ugandan children patient with uncomplicated malaria at 4 mg/kg, perorally […] for 3 days co-administered with amodiaquine at 10 mg/kg, perorally qd on first 2 days and then 5 mg/kg, perorally on third day; type: ADME, organism-based; set-up: dose 4 mg/kg, route oral; settings: human, in vivo, po; procedure, shortened: as §3
[21] = AUC (0-infinity) in Ugandan children patient with uncomplicated malaria at 4 mg/kg, perorally […] for 3 days co-administered with amodiaquine at 10 mg/kg, perorally qd on first 2 days and then 5 mg/kg, perorally on third day; type: ADME, organism-based; set-up: dose 4 mg/kg, route oral, time infinity; settings: human, plasma, po; procedure, shortened: as §3
Homo sapiens [22] = experiment: Cmax in Ugandan children patient with uncomplicated malaria assessed as dihydroartemisinin level at 4 mg/kg, perorally […] for 3 days co-administered with amodiaquine at 10 mg/kg, perorally qd on first 2 days and then 5 mg/kg, perorally on third day; type: ADME, organism-based; set-up: dose 4 mg/kg, route oral; settings: in vivo, po; procedure, shortened: as §3
Homo sapiens [23] = experiment: Half life in Ugandan children patient with uncomplicated malaria assessed as dihydroartemisinin level at 4 mg/kg, perorally bid for 3 days co-administered with amodiaquine at 10 mg/kg, perorally qd on first 2 days and then 5 mg/kg, perorally on third day; type: ADME, organism-based; settings: in vivo, po
Procedure, shortened: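 Ugandan children aged 5–13 y (n = 21) were dosed with food and fat. Venous blood (3 ml) was drawn before the last dose and at 2, 4, 8, 24 and 120 h after it. Samples were iced, cold-centrifuged within 30 min, and the plasma was stored at −80°C. DHA was assayed by SPE LC-MS/MS in positive ion mode. λz came from terminal regression, usually the last three points. Values are geometric means (90% CIs).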

AUC(0-inf) [1]: 39.3 ng·h/mL | AUC (Homo sapiens [2]): 11242 ng·h/mL | AUC (Homo sapiens [3]): 14770 ng·h/mL | t1/2 (Homo sapiens [4]): 60 h | Cmax (Homo sapiens [5]): 235 ng/mL | AUC(0-inf) [6]: 154 ng·h/mL | half-life [7]: 3.3 h | AUC at 8 h [8]: 28.9 ng·h/mL | AUC (Homo sapiens [9]): 8437 ng·h/mL | Cmax [10]: 5.2 ng/mL | Concentration (Homo sapiens [11]): 149 ng/mL | Concentration (Homo sapiens [12]): 62 ng/mL
Compound: CCN(CC)Cc1cc(Nc2ccnc3cc(Cl)ccc23)ccc1O.Cl

AUC(0-inf) [13]: 168 ng·h/mL | Cmax [14]: 34 ng/mL | t1/2 (Homo sapiens [15]): 1.9 h | half-life [16]: 3.9 h | Cmax (Homo sapiens [17]): 119 ng/mL | AUC (Homo sapiens [18]): 382 ng·h/mL
Compound: CO[C@H]1O[C@@H]2O[C@@]3(C)CC[C@H]4[C@H](C)CC[C@@H]([C@H]1C)[C@@]24OO3 [ARTEMETHER]

AUC (Homo sapiens [19]): 1404 ng·h/mL | Cmax [20]: 51.3 ng/mL | AUC(0-inf) [21]: 113 ng·h/mL | Cmax (Homo sapiens [22]): 473 ng/mL | t1/2 (Homo sapiens [23]): 1.3 h
Compound: C[C@H]1[C@H](OC(=O)CCC(=O)O)O[C@@H]2O[C@@]3(C)CC[C@H]4[C@H](C)CC[C@@H]1[C@@]24OO3 [ARTESUNATE]

AUC(0-inf) [13]: 210000 ng·h/mL | Cmax [14]: 6760 ng/mL | half-life [16]: 32.7 h
Compound: CCCCN(CCCC)CC(O)c1cc(Cl)cc2c1-c1ccc(Cl)cc1/C2=C/c1ccc(Cl)cc1 (stereo unspecified) [LUMEFANTRINE]

Reference: ChEMBL document CHEMBL1212751, “Pharmacokinetics of artemether-lumefantrine and artesunate-amodiaquine in children in Kampala, Uganda” (Antimicrob Agents Chemother, 2010)
